In ChEMBL document CHEMBL1146037, “Design and discovery of a novel dipeptidyl-peptidase IV (CD26)-based prodrug approach” (J Med Chem, 2006):
pEC50, pIC50: −log10 of the molar value. Active and inactive are the calls of the source. No cut-off for these calls is given here.

Tested on: MT4
Test: Antiviral activity against HIV2 assessed as inhibition of HIV2-induced cytopathicity in MT4 cells
Type: functional, cell-based
Settings: not given
How it was run: (§1)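 CEM and MT-4 cell cultures infected with HIV-1 or HIV-2, with compounds diluted into culture medium from DMSO stocks. Antiviral activity is read at day 4 post-infection and reported as EC50.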

In the case of `Cc1cn(C2OC(CO[Si](C)(C)C(C)(C)C)C3(OS(=O)(=O)C=C3N)C2O[Si](C)(C)C(C)(C)C)c(=O)n(CCCNC(=O)[C@@H]2CCCN2C(=O)[C@@H](N)CC(N)=O)c1=O` (some centres not stated), the Activity was “inactive”.
For `Cc1cn(C2OC(CO[Si](C)(C)C(C)(C)C)C3(OS(=O)(=O)C=C3N)C2O[Si](C)(C)C(C)(C)C)c(=O)n(CCCNC(=O)[C@H](CC(C)C)NC(=O)[C@@H](N)C(C)C)c1=O` (some centres not stated), the Activity was “inactive”.
`Cc1cn(C2OC(CO[Si](C)(C)C(C)(C)C)C3(OS(=O)(=O)C=C3N)C2O[Si](C)(C)C(C)(C)C)c(=O)n(CCCNC(=O)[C@H](C)NC(=O)[C@@H](N)C(C)C)c1=O` (some centres not stated) was tested, and the Activity was “inactive”.
In the case of `Cc1cn([C@@H]2O[C@H](CO[Si](C)(C)C(C)(C)C)[C@@]3(OS(=O)(=O)C=C3N)[C@H]2O[Si](C)(C)C(C)(C)C)c(=O)n(CCCN)c1=O`, the Activity was “inactive”.
With `Cc1cn(C2OC(CO[Si](C)(C)C(C)(C)C)C3(OS(=O)(=O)C=C3N)C2O[Si](C)(C)C(C)(C)C)c(=O)n(CCCNC(=O)[C@@H](N)C(C)C)c1=O` (some centres not stated) the Activity was “inactive”.

Target: T1, Dipeptidyl peptidase 4 (Homo sapiens, UniProt P27487)
T1 sequence (P27487 whole entry): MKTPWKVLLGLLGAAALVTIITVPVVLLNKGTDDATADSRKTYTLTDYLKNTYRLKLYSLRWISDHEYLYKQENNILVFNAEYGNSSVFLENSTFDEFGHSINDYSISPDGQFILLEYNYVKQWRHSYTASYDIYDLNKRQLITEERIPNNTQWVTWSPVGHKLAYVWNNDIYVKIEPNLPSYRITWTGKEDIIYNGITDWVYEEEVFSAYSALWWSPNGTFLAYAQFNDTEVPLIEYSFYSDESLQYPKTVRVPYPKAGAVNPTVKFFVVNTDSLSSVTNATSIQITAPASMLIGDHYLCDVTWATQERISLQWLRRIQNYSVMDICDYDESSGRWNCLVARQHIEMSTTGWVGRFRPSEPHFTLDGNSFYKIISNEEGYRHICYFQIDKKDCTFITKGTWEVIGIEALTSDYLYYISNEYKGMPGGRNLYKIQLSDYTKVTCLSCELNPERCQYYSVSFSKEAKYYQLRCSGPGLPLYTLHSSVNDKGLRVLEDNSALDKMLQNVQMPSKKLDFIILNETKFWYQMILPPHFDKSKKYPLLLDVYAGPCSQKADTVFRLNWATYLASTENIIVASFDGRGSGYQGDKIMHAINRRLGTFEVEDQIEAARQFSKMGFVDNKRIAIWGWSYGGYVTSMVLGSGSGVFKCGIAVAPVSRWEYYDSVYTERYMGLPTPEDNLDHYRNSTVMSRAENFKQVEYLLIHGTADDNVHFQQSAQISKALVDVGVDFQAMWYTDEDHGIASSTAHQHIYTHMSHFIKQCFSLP
Test: Conversion of prodrug to parent drug NAP-TSAO-T catalyzed by CD26 after 24 hrs
Type: ADME
Parameters: concentration or dose not given beside the values
Settings: not given

First: Cc1cn(C2OC(CO[Si](C)(C)C(C)(C)C)C3(OS(=O)(=O)C=C3N)C2O[Si](C)(C)C(C)(C)C)c(=O)n(CCCNC(=O)[C@@H]2CCCN2C(=O)[C@@H](N)CC(N)=O)c1=O (some centres not stated)
Second: Cc1cn(C2OC(CO[Si](C)(C)C(C)(C)C)C3(OS(=O)(=O)C=C3N)C2O[Si](C)(C)C(C)(C)C)c(=O)n(CCCNC(=O)[C@H](C)NC(=O)[C@@H](N)C(C)C)c1=O (some centres not stated)
The Activity of the first is higher: 73% for the first, 35% for the second.

For `Cc1cn(C2OC(CO[Si](C)(C)C(C)(C)C)C3(OS(=O)(=O)C=C3N)C2O[Si](C)(C)C(C)(C)C)c(=O)n(CCCNC(=O)[C@H](CC(C)C)NC(=O)[C@@H](N)C(C)C)c1=O` (some centres not stated), the Activity was 0%.

Tested on: MT4
Test: Antiviral activity against HIV1 assessed as inhibition of HIV1-induced cytopathicity in MT4 cells
Type: functional, cell-based
Settings: Homo sapiens
How it was run: as §1

Compared with `Cc1cn(C2OC(CO[Si](C)(C)C(C)(C)C)C3(OS(=O)(=O)C=C3N)C2O[Si](C)(C)C(C)(C)C)c(=O)n(CCCNC(=O)[C@@H]2CCCN2C(=O)[C@@H](N)CC(N)=O)c1=O` (some centres not stated), `Cc1cn(C2OC(CO[Si](C)(C)C(C)(C)C)C3(OS(=O)(=O)C=C3N)C2O[Si](C)(C)C(C)(C)C)c(=O)n(CCCNC(=O)[C@@H](N)C(C)C)c1=O` (some centres not stated) is 0.29 log units higher in pEC50: 6.23 for the first, 6.52 for the second. The second is the more potent here.

`Cc1cn(C2OC(CO[Si](C)(C)C(C)(C)C)C3(OS(=O)(=O)C=C3N)C2O[Si](C)(C)C(C)(C)C)c(=O)n(CCCNC(=O)[C@H](CC(C)C)NC(=O)[C@@H](N)C(C)C)c1=O` (some centres not stated) and `Cc1cn(C2OC(CO[Si](C)(C)C(C)(C)C)C3(OS(=O)(=O)C=C3N)C2O[Si](C)(C)C(C)(C)C)c(=O)n(CCCNC(=O)[C@H](C)NC(=O)[C@@H](N)C(C)C)c1=O` (some centres not stated) are within 0.2 log units of each other in pEC50: 6.68 for the first, 6.64 for the second.

With `Cc1cn([C@@H]2O[C@H](CO[Si](C)(C)C(C)(C)C)[C@@]3(OS(=O)(=O)C=C3N)[C@H]2O[Si](C)(C)C(C)(C)C)c(=O)n(CCCN)c1=O` the pEC50 was 6.28.

Target: T1, Dipeptidyl peptidase 4
Test: Conversion of prodrug to parent drug NAP-TSAO-T catalyzed by CD26 after 1 hr
Type: ADME
Parameters: concentration or dose not given beside the values
Settings: not given

`Cc1cn(C2OC(CO[Si](C)(C)C(C)(C)C)C3(OS(=O)(=O)C=C3N)C2O[Si](C)(C)C(C)(C)C)c(=O)n(CCCNC(=O)[C@H](CC(C)C)NC(=O)[C@@H](N)C(C)C)c1=O` (some centres not stated) and `Cc1cn(C2OC(CO[Si](C)(C)C(C)(C)C)C3(OS(=O)(=O)C=C3N)C2O[Si](C)(C)C(C)(C)C)c(=O)n(CCCNC(=O)[C@H](C)NC(=O)[C@@H](N)C(C)C)c1=O` (some centres not stated) are the same in Activity: 0% for the first, 0% for the second.

Target: T1, Dipeptidyl peptidase 4
Test: Conversion of prodrug to parent drug NAP-TSAO-T catalyzed by CD26 after 4 hrs
Type: ADME
Parameters: concentration or dose not given beside the values
Settings: not given

First: Cc1cn(C2OC(CO[Si](C)(C)C(C)(C)C)C3(OS(=O)(=O)C=C3N)C2O[Si](C)(C)C(C)(C)C)c(=O)n(CCCNC(=O)[C@@H]2CCCN2C(=O)[C@@H](N)CC(N)=O)c1=O (some centres not stated)
Second: Cc1cn(C2OC(CO[Si](C)(C)C(C)(C)C)C3(OS(=O)(=O)C=C3N)C2O[Si](C)(C)C(C)(C)C)c(=O)n(CCCNC(=O)[C@H](C)NC(=O)[C@@H](N)C(C)C)c1=O (some centres not stated)
The Activity of the first is higher: 27% for the first, 6.5% for the second.

`Cc1cn(C2OC(CO[Si](C)(C)C(C)(C)C)C3(OS(=O)(=O)C=C3N)C2O[Si](C)(C)C(C)(C)C)c(=O)n(CCCNC(=O)[C@H](CC(C)C)NC(=O)[C@@H](N)C(C)C)c1=O` (some centres not stated) showed an Activity of 0%.

Tested on: CCRF-CEM
Test: Antiproliferative activity against human CEM cell line
Type: functional
Settings: not given
How it was run: (§2)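 Cytostatic assay: compounds made up as DMSO stocks and diluted in culture medium. CC50 is the concentration that inhibits MT-4 or CEM cell proliferation by 50%.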

First: Cc1cn(C2OC(CO[Si](C)(C)C(C)(C)C)C3(OS(=O)(=O)C=C3N)C2O[Si](C)(C)C(C)(C)C)c(=O)n(CCCNC(=O)[C@@H]2CCCN2C(=O)[C@@H](N)CC(N)=O)c1=O (some centres not stated)
Second: Cc1cn(C2OC(CO[Si](C)(C)C(C)(C)C)C3(OS(=O)(=O)C=C3N)C2O[Si](C)(C)C(C)(C)C)c(=O)n(CCCNC(=O)[C@@H](N)C(C)C)c1=O (some centres not stated)
The CC50 of the first is 2.6-fold higher: 25 µM for the first, 9.6 µM for the second.

`Cc1cn(C2OC(CO[Si](C)(C)C(C)(C)C)C3(OS(=O)(=O)C=C3N)C2O[Si](C)(C)C(C)(C)C)c(=O)n(CCCNC(=O)[C@H](CC(C)C)NC(=O)[C@@H](N)C(C)C)c1=O` (some centres not stated) and `Cc1cn(C2OC(CO[Si](C)(C)C(C)(C)C)C3(OS(=O)(=O)C=C3N)C2O[Si](C)(C)C(C)(C)C)c(=O)n(CCCNC(=O)[C@H](C)NC(=O)[C@@H](N)C(C)C)c1=O` (some centres not stated) are the same in CC50: 11 µM for the first, 11 µM for the second.

`Cc1cn([C@@H]2O[C@H](CO[Si](C)(C)C(C)(C)C)[C@@]3(OS(=O)(=O)C=C3N)[C@H]2O[Si](C)(C)C(C)(C)C)c(=O)n(CCCN)c1=O` was tested, and the CC50 was 12 µM.

Tested on: CCRF-CEM
Test: Antiviral activity against HIV1 assessed as inhibition of HIV1-induced cytopathicity in CEM cells
Type: functional, cell-based
Settings: Homo sapiens
How it was run: as §1

Going from `Cc1cn(C2OC(CO[Si](C)(C)C(C)(C)C)C3(OS(=O)(=O)C=C3N)C2O[Si](C)(C)C(C)(C)C)c(=O)n(CCCNC(=O)[C@@H]2CCCN2C(=O)[C@@H](N)CC(N)=O)c1=O` (some centres not stated) to `Cc1cn(C2OC(CO[Si](C)(C)C(C)(C)C)C3(OS(=O)(=O)C=C3N)C2O[Si](C)(C)C(C)(C)C)c(=O)n(CCCNC(=O)[C@@H](N)C(C)C)c1=O` (some centres not stated), the pEC50 rises from 6.43 to 7.22 (0.79 log units).

Compared with `Cc1cn(C2OC(CO[Si](C)(C)C(C)(C)C)C3(OS(=O)(=O)C=C3N)C2O[Si](C)(C)C(C)(C)C)c(=O)n(CCCNC(=O)[C@H](CC(C)C)NC(=O)[C@@H](N)C(C)C)c1=O` (some centres not stated), `Cc1cn(C2OC(CO[Si](C)(C)C(C)(C)C)C3(OS(=O)(=O)C=C3N)C2O[Si](C)(C)C(C)(C)C)c(=O)n(CCCNC(=O)[C@H](C)NC(=O)[C@@H](N)C(C)C)c1=O` (some centres not stated) is 0.38 log units higher in pEC50: 6.72 for the first, 7.10 for the second.

`Cc1cn([C@@H]2O[C@H](CO[Si](C)(C)C(C)(C)C)[C@@]3(OS(=O)(=O)C=C3N)[C@H]2O[Si](C)(C)C(C)(C)C)c(=O)n(CCCN)c1=O` showed a pEC50 of 6.85.

Target: Human immunodeficiency virus type 1 reverse transcriptase (Human immunodeficiency virus 1, UniProt Q72547)
Test: Inhibition of recombinant HIV1 reverse transcriptase
Settings: not given

Going from `Cc1cn(C2OC(CO[Si](C)(C)C(C)(C)C)C3(OS(=O)(=O)C=C3N)C2O[Si](C)(C)C(C)(C)C)c(=O)n(CCCNC(=O)[C@@H]2CCCN2C(=O)[C@@H](N)CC(N)=O)c1=O` (some centres not stated) to `Cc1cn(C2OC(CO[Si](C)(C)C(C)(C)C)C3(OS(=O)(=O)C=C3N)C2O[Si](C)(C)C(C)(C)C)c(=O)n(CCCNC(=O)[C@@H](N)C(C)C)c1=O` (some centres not stated), the pIC50 falls from 5.40 to 5.17 (0.23 log units).

`Cc1cn(C2OC(CO[Si](C)(C)C(C)(C)C)C3(OS(=O)(=O)C=C3N)C2O[Si](C)(C)C(C)(C)C)c(=O)n(CCCNC(=O)[C@H](CC(C)C)NC(=O)[C@@H](N)C(C)C)c1=O` (some centres not stated) and `Cc1cn(C2OC(CO[Si](C)(C)C(C)(C)C)C3(OS(=O)(=O)C=C3N)C2O[Si](C)(C)C(C)(C)C)c(=O)n(CCCNC(=O)[C@H](C)NC(=O)[C@@H](N)C(C)C)c1=O` (some centres not stated) are within 0.2 log units of each other in pIC50: 5.34 for the first, 5.27 for the second.

Tested on: MT4
Test: Antiproliferative activity against human MT4 cell line
Type: functional
Settings: not given
How it was run: as §2

First: Cc1cn(C2OC(CO[Si](C)(C)C(C)(C)C)C3(OS(=O)(=O)C=C3N)C2O[Si](C)(C)C(C)(C)C)c(=O)n(CCCNC(=O)[C@@H]2CCCN2C(=O)[C@@H](N)CC(N)=O)c1=O (some centres not stated)
Second: Cc1cn(C2OC(CO[Si](C)(C)C(C)(C)C)C3(OS(=O)(=O)C=C3N)C2O[Si](C)(C)C(C)(C)C)c(=O)n(CCCNC(=O)[C@@H](N)C(C)C)c1=O (some centres not stated)
The CC50 of the first is 2.7-fold higher: 22 µM for the first, 8.2 µM for the second.

Going from `Cc1cn(C2OC(CO[Si](C)(C)C(C)(C)C)C3(OS(=O)(=O)C=C3N)C2O[Si](C)(C)C(C)(C)C)c(=O)n(CCCNC(=O)[C@H](CC(C)C)NC(=O)[C@@H](N)C(C)C)c1=O` (some centres not stated) to `Cc1cn(C2OC(CO[Si](C)(C)C(C)(C)C)C3(OS(=O)(=O)C=C3N)C2O[Si](C)(C)C(C)(C)C)c(=O)n(CCCNC(=O)[C@H](C)NC(=O)[C@@H](N)C(C)C)c1=O` (some centres not stated), the CC50 rises from 13 µM to 22 µM (1.7-fold).

`Cc1cn([C@@H]2O[C@H](CO[Si](C)(C)C(C)(C)C)[C@@]3(OS(=O)(=O)C=C3N)[C@H]2O[Si](C)(C)C(C)(C)C)c(=O)n(CCCN)c1=O` showed a CC50 of 14 µM.

Tested on: CCRF-CEM
Test: Antiviral activity against HIV2 assessed as inhibition of HIV2-induced cytopathicity in CEM cells
Type: functional, cell-based
Settings: not given
How it was run: as §1

For `Cc1cn(C2OC(CO[Si](C)(C)C(C)(C)C)C3(OS(=O)(=O)C=C3N)C2O[Si](C)(C)C(C)(C)C)c(=O)n(CCCNC(=O)[C@@H]2CCCN2C(=O)[C@@H](N)CC(N)=O)c1=O` (some centres not stated), the Activity was “inactive”.
With `Cc1cn(C2OC(CO[Si](C)(C)C(C)(C)C)C3(OS(=O)(=O)C=C3N)C2O[Si](C)(C)C(C)(C)C)c(=O)n(CCCNC(=O)[C@H](CC(C)C)NC(=O)[C@@H](N)C(C)C)c1=O` (some centres not stated) the Activity was “inactive”.
With `Cc1cn(C2OC(CO[Si](C)(C)C(C)(C)C)C3(OS(=O)(=O)C=C3N)C2O[Si](C)(C)C(C)(C)C)c(=O)n(CCCNC(=O)[C@H](C)NC(=O)[C@@H](N)C(C)C)c1=O` (some centres not stated) the Activity was “inactive”.
With `Cc1cn([C@@H]2O[C@H](CO[Si](C)(C)C(C)(C)C)[C@@]3(OS(=O)(=O)C=C3N)[C@H]2O[Si](C)(C)C(C)(C)C)c(=O)n(CCCN)c1=O` the Activity was “inactive”.
In the case of `Cc1cn(C2OC(CO[Si](C)(C)C(C)(C)C)C3(OS(=O)(=O)C=C3N)C2O[Si](C)(C)C(C)(C)C)c(=O)n(CCCNC(=O)[C@@H](N)C(C)C)c1=O` (some centres not stated), the Activity was “inactive”.
